# High-throughput results from PubChem BioAssay.
# KCC2 mod: KCC2 cotransporter modulators, thallium flux, primary screen, cell-based, HEK293 KCC2, FluoZin-2 fluorescence, MLSMR; B-score of Tl+ flux slope (higher = more flux/activation; lower = inhibition) at 10 µM; KCC2 cells, thallium flux FluoZin-2 fluorescence; 2.2% of 190,000 active; Solute carrier family 12 member 5 (Homo sapiens), Q9H2X9; AID 1456, 2008;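 active = thallium flux slope and its plate-corrected score both differing from the plate sample mean at a set confidence after two filtering rounds, in either direction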;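 also: slope of fluorescence scaled to starting intensity during 10 to 20 s after thallium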
# Target sequence (Q9H2X9 whole entry, looked up): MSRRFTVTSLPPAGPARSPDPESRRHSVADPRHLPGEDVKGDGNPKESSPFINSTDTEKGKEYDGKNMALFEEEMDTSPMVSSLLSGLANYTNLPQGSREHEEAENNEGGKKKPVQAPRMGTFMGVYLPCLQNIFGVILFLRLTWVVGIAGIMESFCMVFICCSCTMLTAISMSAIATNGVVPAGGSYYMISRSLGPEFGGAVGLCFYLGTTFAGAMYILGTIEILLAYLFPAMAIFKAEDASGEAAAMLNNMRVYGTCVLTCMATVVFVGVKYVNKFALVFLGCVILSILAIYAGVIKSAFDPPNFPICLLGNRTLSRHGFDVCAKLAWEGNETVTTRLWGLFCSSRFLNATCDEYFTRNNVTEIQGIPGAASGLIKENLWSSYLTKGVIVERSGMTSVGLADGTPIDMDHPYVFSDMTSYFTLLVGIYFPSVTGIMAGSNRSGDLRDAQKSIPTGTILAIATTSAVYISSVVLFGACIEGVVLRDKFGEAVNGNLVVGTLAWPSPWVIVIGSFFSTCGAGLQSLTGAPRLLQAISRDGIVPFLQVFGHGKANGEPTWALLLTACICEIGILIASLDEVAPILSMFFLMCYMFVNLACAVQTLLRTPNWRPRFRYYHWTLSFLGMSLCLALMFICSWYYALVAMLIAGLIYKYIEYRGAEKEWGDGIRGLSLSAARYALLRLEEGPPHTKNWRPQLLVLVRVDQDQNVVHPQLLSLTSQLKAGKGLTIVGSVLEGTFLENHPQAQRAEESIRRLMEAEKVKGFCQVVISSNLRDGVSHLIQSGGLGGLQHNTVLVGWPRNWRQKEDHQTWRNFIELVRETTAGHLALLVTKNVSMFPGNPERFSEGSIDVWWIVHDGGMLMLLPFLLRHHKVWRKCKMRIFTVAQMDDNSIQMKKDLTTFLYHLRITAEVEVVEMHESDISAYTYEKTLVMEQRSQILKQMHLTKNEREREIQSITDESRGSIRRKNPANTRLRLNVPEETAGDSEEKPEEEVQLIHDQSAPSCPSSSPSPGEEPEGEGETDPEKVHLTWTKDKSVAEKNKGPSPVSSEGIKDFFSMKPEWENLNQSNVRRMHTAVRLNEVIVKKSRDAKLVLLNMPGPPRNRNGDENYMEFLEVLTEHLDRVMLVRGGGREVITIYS
# L major viab: Leishmania major promastigote growth inhibition, primary screen; 9% of 200,000 active; inhibition, % at 10 µM; AID 1063, 2008; Leishmania major promastigotes, resazurin fluorescence viability; in the data active = inhibition above about 50%;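 also: promastigotes grown with compound for 44 hours at 28 °C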
# Diaph act CS: compounds boosting diaphorase resazurin reduction – biochemical, uHTS, resorufin fluorescence, counter-screen for diaphorase-coupled primary assays, primary screen; Diaphorase/resazurin coupled assay, 16 min; active compounds read high; 1 = vehicle wells, 0 = NADH-free wells; activation factor at 20 µM; 0.005% of 190,000 active;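 active = diaphorase activity raised at least twofold by the compound at 20 µM; inactive = activation factor below 2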
#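 Material: Clostridium kluyveri diaphorase, purified enzyme; Quantity: enzyme 0.07 U/mL final; Medium: HEPES pH 7.4 buffer with MgCl2 and Tween 20; Dosing: single compound dose of 20 µM, 1% DMSO final; Schedule: 16 min reaction at room temperature; Measured by: red resorufin fluorescence at 544/590 nm excitation/emission.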
# WT yeast gro inh: growth inhibition of WT strain, primary screen, mitochondrial fusion inhibitor project, WT and mutant strains, chemical genetic; inhibition, % at 10 µM; mitochondrial fusion phenotypic screen; 2.1% of 190,000 active; in the data active = inhibition above about 58%; tested in S. cerevisiae
# Diaphorase inh: diaphorase inhibitors and chemical oxidizers, primary screen, counter-screen for diaphorase-coupled primary assays, biochemical, uHTS, resorufin fluorescence; diaphorase resazurin-to-resorufin fluorescence, NADH, 16 min; bacterial (C. kluyveri) enzyme, not human; inhibition, % at 20 µM; AID 1217, 2008; 0.69% of 190,000 active;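 active = primary screen inhibition at 20 µM above a set limit, cut at about 50% in these data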;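 also: plate controls were DMSO with full reaction for no effect and wells lacking NADH for full effect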
#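 System: Bacterial diaphorase enzyme (C. kluyveri) | Incubation: 16-min room-temperature incubation before reading | Benchmarks: No-NADH positive control and DMSO neutral control | Measured by: Resorufin fluorescence 544/590 nm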
# ROMK mod: ROMK potassium channel modulators, primary screen, cell-based, thallium flux, MLSMR library; ATP-sensitive inward rectifier potassium channel 1 (Homo sapiens), P48048; Tet-inducible ROMK, thallium flux fluorescence; actives lie on both sides; B-score at 10 µM; 2% of 130,000 active; AID 1918, 2009;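 active = signal ratio slope over the read window, or its plate-corrected B-score, at least 3 SD from the plate mean, either direction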;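 also: B-score of the F/F0 ratio slope over 7 to 12 s after thallium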
# Numbers without * were called inactive; · = not tested or not shown. Only some compounds are listed: those with a hit (about 12% of all), similar ones and a draw of the others.
SMILES,KCC2 mod,L major viab,Diaph act CS,WT yeast gro inh,Diaphorase inh,ROMK mod
Cc1nn(C)c(C)c1CS(=O)(=O)c1ccccc1,0.31,-2,0.9,-4,8,0.16
OC(CSc1ccc(F)cc1)CN1CCN(c2ccccc2)CC1 (stereo not given),-0.44,68*,1.1,6,-10,-0.83
COc1ccccc1C(=O)C1CCCN(C(=O)Nc2ccccc2F)C1 (stereo not given),·,-1,0.8,1,17,-0.88
CCc1cccc(C)c1NC(=O)CSc1nc(-c2ccccc2F)nc2nc[nH]c12,0.41,62*,1.1,-4,-6,-2
Cc1onc(-c2ccccc2)c1C(=O)NC(=S)NNC(=O)c1ccncc1,0.9,-3,0.8,-6,16,·
COc1ccc(/C=C/C(=O)Oc2cccc(/C=N/NC(=O)Cc3ccc(Br)cc3)c2)cc1,2.6,·,·,·,·,·
Cc1ccc(NC(=S)N(Cc2cccc(Br)c2)CC2CCC(C(=O)O)CC2)cc1Cl (stereo not given),-2.9,0,0.9,64*,15,0.29
COc1ccc(C)cc1NC(=O)CCC(=O)Nc1ccc2nc(N3CCN(C)CC3)cc(C)c2c1,0.033,91*,1,0,4,0.69
Fc1ccc(NC(=S)N2CCCC2)cc1Cl,-0.15,95*,0.9,-21,13,-2
O=C(CSc1nc2ccccc2c(=O)n1-c1ccc(F)cc1F)Nc1ccc2c(c1)CCC2,-0.067,99*,0.9,-7,10,·
Cc1nn(Cc2cccc(C(=O)NC34CC5CC(CC(C5)C3)C4)c2)c(C)c1Br,0.86,54*,0.9,57,10,-1
O=C(Nc1cccc(F)c1)NC1CCN(Cc2ccccc2)CC1,0.012,56*,0.9,8,10,-2
Cc1ccc2cc(C(c3nnnn3C3CCCC3)N3CCN(c4ccccc4)CC3)c(=O)[nH]c2c1 (stereo not given),·,76*,0.7,-7,31,-0.3
Cc1nc([N+](=O)[O-])c(C(=O)OCc2ccccc2F)n1C,-0.48,2,1,-27,3,0.69
O=C(NCc1ccco1)C1CC(c2ccccc2C(F)(F)F)=NO1 (stereo not given),-0.5,·,·,·,·,·
Cc1cccc(C(=O)N[C@H](C(=O)Nc2nccs2)C(C)C)c1,1.6,-2,1,-11,-2,·
CC(C)(C)NC(=O)CCN(/N=C/c1ccc([N+](=O)[O-])o1)C1=NS(=O)(=O)c2ccccc21,0.38,99*,0.8,-8,18,0.92
COc1ccccc1C1CCN(c2ccc([N+](=O)[O-])c(OC)c2)CC1,-1.3,·,·,·,·,·
CC1CCCCC1NC(=O)Cn1cnc2ccccc2c1=O (stereo not given),-0.089,-5,0.9,-2,10,0
Cc1cccc(NC(=S)NNC(=O)c2csc3c2CCCC3)c1,21*,-7,0.9,40,9,-1
CCOC(=O)C1=C(C)C(c2ccc(OC)cc2)NC(=S)N1 (stereo not given),-0.08,-6,0.8,-5,18,0.77
COc1ccc(OC)c(-c2cc(C3CCN(c4cc(Cl)nc(N)n4)CC3)[nH]n2)c1,-1.6,100*,0.7,66*,26,·
NC(=O)c1ccc(NC(=O)COC(=O)CC(NC(=O)c2ccccc2Cl)c2ccccc2)cc1 (stereo not given),0.015,49,0.9,-2,7,1.1
OC(CNCCc1ccccc1)COc1ccc(OCC(O)CNCCc2ccccc2)cc1 (stereo not given),0.74,·,·,·,·,·
C=CCNC(=O)COC(=O)c1cccnc1Nc1ccccc1F,-0.69,-2,1.1,-11,-10,-0.78
SMILES,KCC2 mod,L major viab,Diaph act CS,WT yeast gro inh,Diaphorase inh,ROMK mod
COCCNC(=S)Nc1ccccn1,1.1,-5,0.9,-10,7,0.46
Cc1noc(C)c1COc1ccc(CC(=O)NC2CCCCCC2)cc1,-0.045,10,0.9,-2,8,-0.5
Cc1ccc(C(=O)N/N=C2\CC3CC=CC23)c(C)c1 (stereo not given),0.95,-5,1,4,-2,-0.48
O=C(N/N=C/c1ccc(O)c(O)c1O)/C(=C/c1ccc([N+](=O)[O-])cc1)NC(=O)c1ccccc1,-0.95,-10,0.3,4,74*,-0.0072
COC(=O)NNC(=O)c1ccccc1OC,0.54,-4,1.2,0,-25,-1.1
CCOc1ccc(CNC(=O)c2ccc(Sc3ccc(C)cc3)c(NC(C)=O)c2)cc1,-0.036,94*,0.8,22,24,-0.83
Cc1cccc(OCC(O)CN2C(C)(C)CC(O)CC2(C)C)c1 (stereo not given),2.6,-3,1,1,-1,0.3
CCCCn1c(CCC)nc([N+](=O)[O-])c1Sc1ccc(Cl)cn1,-0.3,75*,1,17,-1,-0.46
CCOC(=O)c1ccc(NC(=O)Nc2ccc(F)cc2)cc1,·,96*,0.9,14,10,-0.69
Cc1ccccc1C(=O)N1CCC(C(=O)Nc2ccc3c(c2)OCCO3)CC1,-0.63,-7,0.9,2,9,·
O=c1[nH][nH]c(-c2ccccc2O)c1C(C[N+](=O)[O-])c1ccccc1 (stereo not given),0.44,98*,0.8,-6,16,-0.63
COc1ccccc1NC1=C(Cl)C(=O)N(C2CCCCC2)C1=O,·,10,0.7,70*,30,·
Cc1ccc(SCCNC(=O)/C=C/c2ccc(Cl)cc2)cc1,-0.61,51*,1,11,0,0.11
CCN1CCN(C(=O)c2cnn3c(C(F)F)cc(-c4ccc(C)cc4)nc23)CC1,0.72,98*,0.9,-2,7,·
CCCCNC(=S)Nc1ccc(Cl)cc1,-0.02,25,0.9,29,12,0.07
CCOC(=O)C(/C(C)=N/NC(=O)C1CC1c1ccccc1)C(C)C (stereo not given),0.59,13,0.9,2,8,·
CSC1=NCCN1C(=O)C12CC3CC(CC(C3)C1)C2,0.06,51*,0.9,7,7,0.48
CC1CCCCC1NC(=O)C(Cc1ccccc1)NS(=O)(=O)c1cccs1 (stereo not given),·,58*,0.8,10,18,-0.52
COc1ccccc1NS(=O)(=O)c1ccc(C)c(NC(=O)NC2CCCCC2)c1,-0.52,100*,0.8,-11,21,-1.5
O=C(/C=C/c1cccc2ccccc12)N1CCOCC1,-0.58,·,·,·,·,·
